Screens (PubChem)
Hits are enriched below; roughly 1.9% of the tested compounds scored in any of these assays.
Autophagy mod – modulators of autophagy | MEF GFP-LC3 puncta imaging; test concentration mostly 10 µM | 0.98% of 190,000 active | AID 463193 | calls only at 10 µM (by protocol);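 active means percentage of spot-positive cells more than 3 SD above its plate mean, without a fluorescence outlier flag or 80% toxicity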;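 further: spot-positive cell cutoff set from DMSO-treated cells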
MT stabilize HCS – microtubule stabilization, imaging screen | AID 2205 | 0.83% of 200,000 active | HeLa tubulin immunostaining HCS, 24 h; share of cells brighter than vehicle mean+2SD | % tubulin-high responders, % at 10 µM;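 active means plate Z-score above 3 for both tubulin-high and condensed-nucleus cell shares, with cell loss under 80%, at 10 µM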;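 further: anti alpha tubulin signal scored within the nucleus-defined area of each cell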
TbHK1 inh – blocks Trypanosoma brucei hexokinase 1 activity | recombinant TbHK1, G6PDH-coupled NADH A340 | AID 1430 | 0.11% of 220,000 active | inhibition, % at 10 µM;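 active means inhibition of 50% or more in the single-dose primary screen; inactive means inhibition below 50%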
Insulin prom up – MIN6 insulin promoter up-regulation. MIN6 insulin promoter-GFP reporter, high-content imaging; stronger effect = higher value. 0.3% of 190,000 active. z-score at 5 µM;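 active means z-score above 3 at 5 µM with at least 500 cells counted in the well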
bCat nuc transl – beta-catenin nuclear translocation modulation. 0.3% of 190,000 active. AID 1665. HeLa beta-catenin nuclear translocation, immunofluorescence imaging. nuclear translocation activity, % at 5 µM;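 active means nuclear translocation activity above 50% at 5 µM, with a well cell count of 50 or more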;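 further: per-cell ratio of nuclear to cytoplasmic median beta-catenin stain intensity; plate controls were DMSO negative control for no effect and GSK-3 inhibitor IX positive control for full effect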
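Test system: HeLa cells, endogenous beta-catenin; Compound: single 5 µM dose plus 0.02–20 µM confirmation series; Times: compound exposure 24 h at 37°C; Signal: fluorescence imaging of beta-catenin antibody stain plus DAPI; Read-out: % activation, nuclear-to-cytoplasmic median beta-catenin signal ratio per cell.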
* marks the source's active call; other numbers are inactive results; i = inactive; / = not tested or not shown; + = active, no number.

SMILES | Autophagy mod | MT stabilize HCS | TbHK1 inh | Insulin prom up | bCat nuc transl
CN(NC(=O)c1ccccc1F)c1ccc([N+](=O)[O-])cn1 | / | / | -57 | / | -1
COCCNCC#CCOc1ccc(OC)cc1 | i | 7 | 2 | 0.28 | 0
Cc1cccc(C2c3[nH]c4ccccc4c3CCN2Cc2cccn2-c2ncccn2)c1 (configuration not stated) | i | 6 | 4 | -1.6 | 0
O=C(Nc1ncc(Cc2ccc(SC(F)F)cc2)s1)c1ccccc1 | i | 34* | -1 | -0.37 | 2
CCOc1ccc(Cn2c3ccc(OC)cc3c3nc4ccccc4nc32)cc1OC | + | 4 | -28 | 0.48 | -1
c1ccc(C2CC(c3cccs3)=NN2c2ccccc2)cc1 (configuration not stated) | / | / | -7 | -0.75 | 9
CCOc1ccc2nc(N3C(=O)/C(=C/c4ccccc4)NC3=S)sc2c1 | + | 4 | 9 | -0.58 | 0
O=c1c2ccccc2c(C=Nc2ccccc2O)c(O)n1-c1nccs1 | / | / | -10 | 4.3* | -1
NC(=S)Nc1ncc(CCN2CCOCC2)c(-c2ccc(F)cc2)n1 | i | 3 | -5 | 1.3 | -4
O=C(/C=C\c1ccco1)Nc1cc([N+](=O)[O-])ccc1F | i | 4 | -5 | / | 56*
CCOc1ncccc1C(=O)N1CCN(c2cc(Cl)ccc2C)CC1 | i | 11 | -11 | -0.29 | 84*
O=C1CC(c2cccc([N+](=O)[O-])c2)c2c(ccc3ccccc23)N1 (configuration not stated) | i | 50* | 1 | -0.78 | -1
CSC1=C(C#N)C(=O)NC(c2ccc(Cl)cc2)S1 (configuration not stated) | / | / | -21 | 0.26 | 2
COc1cc(C2C(C#N)=C(N)Oc3cc(O)ccc32)cc(OC)c1OC (configuration not stated) | + | 21* | 1 | / | /
N=c1c2c(-c3ccccc3)c(-c3ccccc3)n(Cc3ccco3)c2ncn1Cc1ccco1 | + | 38 | 11 | -7.7 | 3
CCN(CC)c1ccc(NC(=O)c2ccc(=O)[nH]c2)cc1S(=O)(=O)Nc1ccccc1OC | i | 28* | -3 | 1.2 | 2
OCCN1CCN(CC(O)COc2ccc(C34CC5CC(CC(C5)C3)C4)cc2)CC1 (configuration not stated) | + | 8 | 7 | -0.86 | 32
CN(C)C=Nc1c(Br)cc(Br)c2nonc12 | + | 2 | -1 | / | /
O=C(CC1Nc2ccccc2NC1=O)Nc1cc(Cl)cc(Cl)c1 (configuration not stated) | i | 3 | -22 | / | /
CCCCCCCCNc1nc(Cl)nc(NCCN2CCOCC2)n1 | + | 2 | -7 | -0.43 | -3
O=C(NCCCN1CCOCC1)C(=O)NCC1CCCO1 (configuration not stated) | i | 2 | 31 | -0.14 | -2
CC(C)=CCC/C(C)=C/CCC(C)NCCN1CCNCC1 (configuration not stated) | + | 3 | 13 | -1.1 | 0
COc1ccccc1NS(=O)(=O)c1cccc(NC(=O)c2nc3nc(C)cc(C)n3n2)c1 | i | 2 | -9 | 0.16 | /
CCn1c(=O)cc(SCC(=O)NCc2ccco2)c2ccccc21 | + | 46* | -4 | -0.71 | 55*
COc1ccc(NS(=O)(=O)c2cccc(C(=O)NNC(=O)c3cc(C)oc3C)c2)cc1 | i | 2 | 2 | 0.1 | -1
SMILES | Autophagy mod | MT stabilize HCS | TbHK1 inh | Insulin prom up | bCat nuc transl
COc1ccc(-c2nc(-c3ccccc3)nc(N3CCN(C)CC3)c2C#N)cc1 | i | 28 | -8 | / | /
CC(C)CCN1CCN(Cc2ccc(Sc3nncn3C)o2)CC1CCO (configuration not stated) | i | 2 | 1 | / | 0
Oc1ccc(-c2nc3c4c(ncn3n2)-c2ccccc2CC42CCCC2)cc1 | i | 2 | 0 | -0.5 | 4
O=c1/c(=C\c2cccn2-c2ccccc2)sc2nc3ccccc3n12 | + | 7 | 19 | 1.4 | -2
COCCCNC(=O)c1cn(CC(C)C)c(=O)c2c1c1ccccc1n2C | i | 3 | -13 | 0.02 | /
COc1ccc(NC(=O)c2sccc2C)cn1 | i | 3 | 3 | 0.65 | 0
CN1CCN(S(=O)(=O)c2ccc(N3CCc4ccccc4C3)nc2)CC1 | i | 1 | -8 | 1.5 | 3
COc1cc(/C=C2\SC(=S)N(Nc3ncc(C(F)(F)F)cc3Cl)C2=O)ccc1O | i | 7 | -11 | -0.21 | /
Cc1cc2nnc(SCC(=O)NCc3cccs3)n2c(N)n1 | i | 2 | 3 | 0.91 | -1
